Assay results pooled from the literature.
Each line is one published result; the experiments were not run side by side.
ADAM17: Disintegrin and metalloproteinase domain-containing protein 17 (ADAM17, Homo sapiens, UniProt P78536)
DYRK2: Dual specificity tyrosine-phosphorylation-regulated kinase 2 (DYRK2, Homo sapiens, UniProt Q92630)

Structure (SMILES)	target	assay	conditions	inhibition [%]
COc1cc(Nc2ncc(F)c(Nc3ccc4c(n3)NC(=O)C(C)(C)O4)n2)cc(OC)c1OC	Mitogen-activated protein kinase kinase kinase 12 (MAP3K12, Homo sapiens, UniProt Q12852)	binding, competition with immobilised ligand	10 µM	32
CC(C)C[C@H](CC(=O)NO)C(=O)N[C@H](C(=O)N[C@@H](C)C(=O)NCCN)C(C)(C)C	ADAM17	enzyme activity, inhibitor	0.1 µM	0
Cn1cc(-c2cc(F)cc(N3CCn4c(cc5c4CCCC5)C3=O)c2CO)cc(Nc2ccc(N3CCN(C4COC4)CC3)cn2)c1=O	Phosphatidylinositol 4,5-bisphosphate 3-kinase catalytic subunit alpha isoform (PIK3CA, Homo sapiens, UniProt P42336)	enzyme activity, inhibitor	0.1 µM	-7
CN(CCN1CCC(OC(=O)Nc2ccccc2-c2ccccc2)CC1)C(=O)c1ccc(CN2CCC(C(N)=O)CC2)cc1	4-aminobutyrate aminotransferase, mitochondrial (Rattus norvegicus, UniProt P50554)	enzyme activity, inhibitor	1 µM	-12
c1ccc(C(NCCNC(c2ccccc2)c2ccccc2)c2ccccc2)cc1	Vasopressin V1b receptor (AVPR1B, Homo sapiens, UniProt P47901)	cell-free assay	10 µM	0
CCN(CC)CCCC[C@H](NC(=O)[C@H](CC(C)C)NC(=O)[C@H](C)NC(=O)[C@H](Cc1ccccc1)NC(=O)c1ccc(C(C)(C)C)cc1)C(=O)N[C@@H](CO)C(=O)OC	Vasopressin V1a receptor (AVPR1A, Homo sapiens, UniProt P37288)	ligand displacement, radioligand	10 µM	85
CCOC(=O)c1ccc(OC(=O)CCCCCNC(=N)N)cc1	ADAM17	enzyme activity, inhibitor	10 µM	7
COc1cc2c(cc1OC)-c1c(oc3cc4c(cc3c1=O)CCO4)CO2	Glycogen synthase kinase-3 beta (GSK3B, Homo sapiens, UniProt P49841)	enzyme activity, inhibitor, ADP detection	100 µM	14.3
C#Cc1n[nH]c2c(-c3cn([C@@H](C)c4ccccc4)c(=O)[nH]c3=O)cc(F)cc12	DYRK2	enzyme activity, inhibitor	0.1 µM	7.9
C[C@H](C(=O)N[C@H]1COc2ccccc2[C@@H]1S(C)(=O)=O)c1ccc(F)cc1	Gamma-aminobutyric acid type B receptor subunit 1 (GABBR1, Homo sapiens, UniProt Q9UBS5)	cell-free assay	10 µM	4
O=C(Nc1cccnn1)N1CCN([C@@H]2CCOc3cc(C(F)(F)F)ccc32)CC1	Motilin receptor (MLNR, Homo sapiens, UniProt O43193)	cell-free assay	20 µM	-3
C#Cc1n[nH]c2c(-c3cn([C@@H](C)c4ccccn4)c(=O)[nH]c3=O)cc(F)cc12	DYRK2	enzyme activity, inhibitor	0.1 µM	-0.2
